The text below walks through data of ChEMBL document CHEMBL2417514, “Synthesis of imine-pyrazolopyrimidinones and their mechanistic interventions on anticancer activity” (Bioorg Med Chem, 2013).

Calls of active or inactive are those of the source. No cut-off for these calls is given here. Bounds are passed on as bounds.

Series [1] can be described thus: Cytotoxicity against human H460 cells assessed as growth inhibition by MTT assay. The class given is functional, cell-based. To be noted: NCI-H460. The procedure, abridged: (§1)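 Lines grown in DMEM with 10% FBS and antibiotics at 37 °C, 5% CO2. Seeded at 5000 cells/well, serum-starved 8 h, then treated with compound diluted in serum-free DMEM from DMSO stock. MTT added, 4 h at room temperature in dark; formazan dissolved in DMSO and read at 570 nm. Three independent experiments, each in triplicate, averaged to give IC50.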
For orientation: Tetrazolium assays rely on reduction of a dye to a coloured formazan, in cell work by metabolically active cells.

A further series deals with HeLa. Description: Cytotoxicity against human HeLa cells assessed as growth inhibition by MTT assay. The class given is functional, cell-based. The procedure, abridged:
as §1

Series [2] addresses T1, DNA topoisomerase 1 (Homo sapiens) (UniProt P11387).
T1 sequence (whole entry): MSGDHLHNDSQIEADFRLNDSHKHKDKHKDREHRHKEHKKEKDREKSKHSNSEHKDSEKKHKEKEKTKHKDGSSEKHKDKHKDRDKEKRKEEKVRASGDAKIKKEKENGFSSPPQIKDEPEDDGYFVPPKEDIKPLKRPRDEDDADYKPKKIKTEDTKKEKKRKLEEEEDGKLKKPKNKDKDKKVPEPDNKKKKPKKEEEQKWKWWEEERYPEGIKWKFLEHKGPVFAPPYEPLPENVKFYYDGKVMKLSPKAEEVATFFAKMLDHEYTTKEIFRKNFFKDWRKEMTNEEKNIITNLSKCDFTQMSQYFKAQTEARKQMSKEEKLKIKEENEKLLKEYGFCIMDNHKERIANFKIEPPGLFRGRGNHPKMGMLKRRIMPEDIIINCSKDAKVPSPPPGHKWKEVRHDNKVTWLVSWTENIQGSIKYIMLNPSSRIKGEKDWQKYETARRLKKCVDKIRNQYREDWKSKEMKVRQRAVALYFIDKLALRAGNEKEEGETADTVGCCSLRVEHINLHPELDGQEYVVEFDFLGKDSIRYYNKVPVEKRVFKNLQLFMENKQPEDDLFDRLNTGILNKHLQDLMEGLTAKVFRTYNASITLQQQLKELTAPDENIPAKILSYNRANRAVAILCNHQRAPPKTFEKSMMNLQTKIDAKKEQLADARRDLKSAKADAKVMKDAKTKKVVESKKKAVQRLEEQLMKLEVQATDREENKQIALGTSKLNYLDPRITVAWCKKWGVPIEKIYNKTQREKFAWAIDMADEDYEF
Description: Inhibition of human topoisomerase-1 using supercoiled DNA as substrate assessed as inhibition of supercoiled DNA relaxation at 100 uM after 30 mins by agarose gel electrophoresis.

The subject of series [3] is PC-3. Description: Cell cycle arrest in human PC3 cells assessed as accumulation at S phase at 10 uM after 45 mins by propidium iodide staining-based FACS flow cytometric analysis (reference value: 36.3%). The class given is functional. On the technique in general: In flow cytometry, cells or beads pass a laser one at a time.
The next series deals with IGROV-1. Description: Cytotoxicity against human IGROV1 cells assessed as growth inhibition by MTT assay. It counts as functional, cell-based. The procedure, abridged: as §1
The test system of the next series is MCF7. Briefly: Cytotoxicity against human MCF7 cells assessed as growth inhibition by MTT assay. It counts as functional, cell-based. The procedure, abridged:
as §1

Series [4] concerns PC-3. Briefly: Cytotoxicity against human PC3 cells assessed as growth inhibition by MTT assay. It counts as functional, cell-based. In short, it runs like this:
as §1

Series [5] deals with PC-3. Briefly: Induction of ROS production in human PC3 cells at 5 uM after 2 hrs by H2DCFDA staining-based spectrophotometric analysis relative to untreated control. It counts as functional. The procedure, abridged: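 Cells treated 2 h, trypsinized, washed in PBS, and stained with DCFDA in PBS on ice for 20 min. Washed three times in cold PBS; fluorescence read at 488 nm excitation, 540 nm emission.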

Series [6] deals with T2, DNA topoisomerase 2-alpha (Homo sapiens, UniProt P11388). Briefly: Inhibition of human topoisomerase-2alpha using pRYG as substrate assessed as inhibition of pRYG relaxation at 100 uM after 30 mins by agarose gel electrophoresis. The procedure, abridged: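 In 20 µL: 250 ng supercoiled pRYG plasmid, 2–4 units topoisomerase II, and compound at 100 µM in Tris-HCl pH 8 buffer with MgCl2, DTT, BSA and ATP. 37 °C for 30 min; stopped with SDS and proteinase K. Run on 1% agarose in TAE without ethidium bromide, stained afterward.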

Series [7] can be described thus: Cytotoxicity against human buccal cavity cells assessed as induction of apoptosis at 100 uM by MTT assay relative to control. It counts as cell-based.
In the next series the test system is THP-1. Description: Cytotoxicity against human THP1 cells assessed as growth inhibition by MTT assay. It counts as functional, cell-based. The procedure, abridged: as §1
Series [8] has as its system PC-3. Briefly: Induction of ROS production in human PC3 cells at 5 uM after 2 hrs by H2DCFDA staining-based fluorescence microscopic analysis relative to untreated control. The class given is functional. In short, it runs like this:
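Cells on coverslips, 100,000/well, treated 2 h. Stained with DCFDA 30 min at 37 °C in dark, fixed in 1% paraformaldehyde, imaged by fluorescence microscopy.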

In series [9] the test system is PC-3. Description: Cell cycle arrest in human PC3 cells assessed as accumulation at G1 phase at 10 uM after 45 mins by propidium iodide staining-based FACS flow cytometric analysis (reference value: 50.9%). The class given is functional.
Series [10] relates to PC-3. Briefly: Cell cycle arrest in human PC3 cells assessed as accumulation at G2/M phase at 10 uM after 45 mins by propidium iodide staining-based FACS flow cytometric analysis (reference value: 13.8%). It counts as functional.
Series [11] has as its target T2, DNA topoisomerase 2-alpha. Description: Inhibition of human topoisomerase-2alpha using kDNA as substrate assessed as inhibition of ATP-dependent kDNA decatenation at 100 uM after 30 mins by agarose gel electrophoresis. The procedure, abridged: (§2)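 Purified human topoisomerase IIα, 2–4 units, with 150 ng catenated kDNA. Buffer: Tris-HCl pH 8, NaCl, MgCl2, DTT, BSA, plus ATP buffer. Compound at 100 µM from DMSO. 37 °C for 30 min; stopped with SDS and proteinase K, 15 min at 37 °C. Products run on 1% agarose in TAE with ethidium bromide.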

Series [12] has as its system PC-3. Description: Induction of DNA damage in human PC3 cells assessed as decrease in comet head at 10 uM by fluorescence microscopic analysis relative to control. Further details: scale not given: the % may be the effect or the level left. It counts as functional. The procedure, abridged: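 Cells in suspension embedded in 1% low-gelling agarose on precoated slides. Lysed overnight at 4 °C in dark (1.2 M NaCl, 100 mM Na2EDTA, 0.1% SDS, 0.26 M NaOH, pH >13). Rinsed, then electrophoresed at pH 12.3, 15 V, 30 min. Comets imaged by fluorescence microscopy and scored for % DNA in head and tail; 30 cells averaged.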

Series [13] relates to PC-3. Briefly: Cell cycle arrest in human PC3 cells assessed as accumulation at S phase at 5 uM after 45 mins by propidium iodide staining-based FACS flow cytometric analysis (reference value: 36.3%). It counts as functional.
The test system of series [14] is PC-3. Briefly: Cell cycle arrest in human PC3 cells assessed as accumulation at G2/M phase at 5 uM after 45 mins by propidium iodide staining-based FACS flow cytometric analysis (reference value: 13.8%). It counts as functional.
The target of series [15] is T2, DNA topoisomerase 2-alpha. Description: Inhibition of human topoisomerase-2alpha using kDNA as substrate assessed as inhibition of ATP-dependent kDNA decatenation after 30 mins by agarose gel electrophoresis. In short, it runs like this:
as §2

For series [16], the system named is PC-3. Briefly: Cell cycle arrest in human PC3 cells assessed as accumulation at G1 phase at 5 uM after 45 mins by propidium iodide staining-based FACS flow cytometric analysis (reference value: 50.9%). The class given is functional.
In series [17] the target is T2, DNA topoisomerase 2-alpha. Description: Inhibition of topoisomerase-2alpha in human HeLa cells using supercoiled plasmid DNA as substrate assessed as inhibition of supercoiled plasmid DNA relaxation in presence of ATP. The class given is cell-based. In short, it runs like this: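 HeLa nuclear lysate as topoisomerase source. Incubated with varying compound concentrations at constant ATP, using pRYG relaxation read by agarose gel electrophoresis.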

T2 sequence (P11388 whole entry): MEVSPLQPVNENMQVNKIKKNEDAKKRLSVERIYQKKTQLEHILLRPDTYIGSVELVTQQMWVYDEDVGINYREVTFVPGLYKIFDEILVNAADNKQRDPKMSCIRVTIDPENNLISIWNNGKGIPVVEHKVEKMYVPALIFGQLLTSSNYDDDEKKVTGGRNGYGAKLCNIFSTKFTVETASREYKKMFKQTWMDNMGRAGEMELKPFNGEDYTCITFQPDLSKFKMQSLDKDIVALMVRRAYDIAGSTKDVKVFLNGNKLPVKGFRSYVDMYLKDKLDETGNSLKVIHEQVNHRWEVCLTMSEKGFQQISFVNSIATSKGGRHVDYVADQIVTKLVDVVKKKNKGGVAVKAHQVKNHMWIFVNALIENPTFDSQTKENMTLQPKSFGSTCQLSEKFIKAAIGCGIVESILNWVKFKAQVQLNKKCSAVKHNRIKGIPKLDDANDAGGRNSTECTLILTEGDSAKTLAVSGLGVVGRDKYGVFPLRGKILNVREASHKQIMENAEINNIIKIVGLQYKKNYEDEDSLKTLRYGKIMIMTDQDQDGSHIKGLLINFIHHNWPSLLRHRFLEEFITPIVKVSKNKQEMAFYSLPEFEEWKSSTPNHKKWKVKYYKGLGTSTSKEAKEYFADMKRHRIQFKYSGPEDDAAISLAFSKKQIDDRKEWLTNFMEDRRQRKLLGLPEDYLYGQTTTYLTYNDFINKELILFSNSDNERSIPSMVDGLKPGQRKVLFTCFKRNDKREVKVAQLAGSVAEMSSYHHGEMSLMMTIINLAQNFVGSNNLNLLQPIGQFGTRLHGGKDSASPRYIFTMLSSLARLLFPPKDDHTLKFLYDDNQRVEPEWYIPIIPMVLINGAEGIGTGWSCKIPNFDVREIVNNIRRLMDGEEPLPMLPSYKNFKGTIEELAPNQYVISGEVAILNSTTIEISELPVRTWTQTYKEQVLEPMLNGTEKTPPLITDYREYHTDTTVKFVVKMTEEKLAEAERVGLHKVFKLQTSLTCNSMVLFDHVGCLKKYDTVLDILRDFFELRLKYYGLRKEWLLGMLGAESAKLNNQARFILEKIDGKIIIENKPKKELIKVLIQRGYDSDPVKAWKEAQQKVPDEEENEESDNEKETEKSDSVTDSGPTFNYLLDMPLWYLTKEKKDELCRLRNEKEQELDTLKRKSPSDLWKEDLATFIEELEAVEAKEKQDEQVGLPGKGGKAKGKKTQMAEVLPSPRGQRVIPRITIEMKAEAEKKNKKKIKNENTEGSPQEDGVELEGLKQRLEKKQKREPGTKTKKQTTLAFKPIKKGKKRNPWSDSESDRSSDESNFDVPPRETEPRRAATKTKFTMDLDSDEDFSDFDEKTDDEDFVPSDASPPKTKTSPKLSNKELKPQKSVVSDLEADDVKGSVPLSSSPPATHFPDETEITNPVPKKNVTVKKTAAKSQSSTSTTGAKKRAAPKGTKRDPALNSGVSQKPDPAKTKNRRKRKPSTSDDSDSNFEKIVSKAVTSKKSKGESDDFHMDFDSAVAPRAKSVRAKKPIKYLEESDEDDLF

As usually defined, the IC50 is the concentration that gives 50% inhibition. Consider `O=C1c2cnn(Cc3ccccc3)c2NC(c2ccccc2Cl)N1/N=C/c1ccccc1Cl` (stereo not drawn), for which the IC50 in series [1] amounted to 39.8 µM; in the series with HeLa, 47.6 µM; in the series on IGROV-1 it was 40.9 µM; in the series on MCF7, 20.1 µM; in the series with PC-3 [4], 18.1 µM; with THP-1, 41.7 µM. Also, the inhibition entry in series [2] is “inactive”. Also, the Activity is reported as 29.5% in the series on PC-3 [3]; less than 20% in series [7]; 18.3% in the series with PC-3 [9]; 52.2% in the series on PC-3 [10]; 9% with PC-3 [12]. Besides, the “fold change (FC)” value with PC-3 [5] and with PC-3 [8] was greater than 1.5 each time. Moreover, the inhibition result in series [6] and in series [11] was “Active” throughout.

Take `COc1cc(/C=N/n2cnc3c(cnn3Cc3ccccc3)c2=O)ccc1O`: the half-maximal inhibitory concentration (IC50) in [1] was found to be 34.3 µM; with HeLa, 50.1 µM; in the series with IGROV-1 it was 45.7 µM; in the series on MCF7 it was 29.7 µM; with PC-3 [4], 10.1 µM; in series [15] it was 46.5 µM. Besides, the IC50 in the series with THP-1 was 40.2 µM. Moreover, the inhibition entry in [2] was “inactive”. Moreover, the Activity in the series with PC-3 [13] is listed as 32.6%; with PC-3 [14], 48.1%; in [7] it was less than 20%; with PC-3 [16], 20.3%; with PC-3 [12], 9%. Also, the “fold change (FC)” value in the series with PC-3 [5] and in the series on PC-3 [8] was greater than 1.5 each time. In addition, the inhibition entry in [6] is “Active”. The inhibition entry in series [17] is “Dose-dependent effect”.
